From ChEMBL document CHEMBL1134283, “Rational design, discovery, and synthesis of a novel series of potent growth hormone secretagogues” (J Med Chem, 2001)
Where a SMILES comes first, the peptide text is derived from it. [ ]: non-standard residue; d: D form. d2Nal = N[C@H](Cc1ccc2ccccc2c1)C(=O)O; d(hPhe) = N[C@H](CCc1ccccc1)C(=O)O; Aib = CC(C)(N)C(=O)O

Species on record: Rattus norvegicus
Test: Effective concentration for ability to release growth hormone from rat pituitary cells
Format: functional, cell-based
Settings: Pituitary gland cell
Method in brief: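 Rat anterior pituitaries were digested with 0.2% collagenase, 0.2% hyaluronidase and 200 U/mL DNase I. Cells were plated at 1.0 × 10⁵ cells/mL in DMEM with 7.5% horse serum and 5.0% fetal calf serum and cultured 3 days. After washes in medium with 20 mM HEPES pH 7.4, cells were exposed to compound for 15 min at 37 °C. Released GH was measured by RIA. EC50 was referenced to the maximal GH level from 10^-8 M KP-102.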

## CCOC(=O)[C@@H](CCc1ccccc1)NC(=O)[C@@H](Cc1c[nH]c2ccccc12)NC(=O)C(C)(C)N (H-[Aib]-[dW]-[d(hPhe)]-OEt)
  EC50: 3 nM

## NCCNC(=O)[C@@H](Cc1ccc2ccccc2c1)NC(=O)CCN1C(=O)CCS(=O)(=O)c2ccccc21
  EC50: 10 nM

## C[C@H](NC(=O)[C@@H](Cc1c[nH]c2ccccc12)NC(=O)[C@@H](N)Cc1c[nH]cn1)C(=O)N[C@@H](Cc1c[nH]c2ccccc12)C(=O)N[C@H](Cc1ccccc1)C(=O)N[C@H](CCCCN)C(N)=O
  EC50: 100 nM

## C[C@H](NC(=O)[C@@H](Cc1ccc2ccccc2c1)NC(=O)[C@@H](C)N)C(=O)N[C@@H](Cc1c[nH]c2ccccc12)C(=O)N[C@H](Cc1ccccc1)C(=O)N[C@@H](CCCCN)C(N)=O [PRALMORELIN] (H-[dA][d2Nal]AW[dF]K-NH2)
  EC50: 0.2 nM

## CC(C)[C@H](NC(=O)[C@@H](Cc1c[nH]c2ccccc12)NC(=O)[C@@H](N)Cc1c[nH]cn1)C(=O)N[C@@H](Cc1c[nH]c2ccccc12)C(=O)N[C@H](Cc1ccccc1)C(=O)N[C@@H](CCCCN)C(N)=O (H-H[dW]VW[dF]K-NH2)
  EC50: > 1000 nM

## NC(=O)CN(CCc1ccccc1)C(=O)[C@@H](Cc1ccc2ccccc2c1)NC(=O)[C@@H](Cc1ccc2ccccc2c1)NC(=O)C1CCNCC1
  EC50: 0.1 nM

## O=C(N[C@H](Cc1ccc2ccccc2c1)C(=O)N[C@@H](CO)Cc1ccc2ccccc2c1)C1CCNCC1
  EC50: 1.8 nM

## NCC(O)CNC(=O)[C@@H](Cc1ccc2ccccc2c1)NC(=O)CCCN1C(=O)CCSc2ccccc21 (some centres undefined)
  EC50: 1 nM

## C[C@H](NC(=O)[C@@H](Cc1ccc2ccccc2c1)NC(=O)[C@@H](C)N)C(=O)N[C@@H](Cc1c[nH]c2ccccc12)C(=O)N[C@H](Cc1ccccc1)C(=O)N[C@@H](CCCCN)C(=O)O (H-[dA][d2Nal]AW[dF]K-OH)
  EC50: 1 nM

## NCCNC(=O)[C@H](Cc1ccccc1)NC(=O)CN1C(=O)CCSc2ccccc21
  EC50: 1000 nM

## C[C@H](NC(=O)[C@@H](Cc1ccc2ccccc2c1)NC(=O)[C@@H](C)N)C(=O)N[C@@H](Cc1c[nH]c2ccccc12)C(=O)N[C@H](Cc1ccccc1)C(=O)O
  EC50: 10 nM

## NCCNC(=O)[C@@H](Cc1ccccc1)NC(=O)CN1C(=O)CCS(=O)(=O)c2ccccc21
  EC50: 1000 nM

## NCCNC(=O)[C@@H](Cc1ccc2ccccc2c1)NC(=O)CN1C(=O)CCS(=O)(=O)c2ccccc21
  EC50: 100 nM

## C[C@H](NC(=O)[C@@H](Cc1ccccc1)NC(=O)[C@@H](C)N)C(=O)N[C@@H](Cc1ccccc1)C(=O)N[C@H](Cc1ccccc1)C(=O)N[C@@H](CCCCN)C(N)=O (H-[dA][dF]AF[dF]K-NH2)
  EC50: 10 nM
